Laboratory results as given in ChEMBL document CHEMBL5120856, “New salicylic acid derivatives, double inhibitors of glycolate oxidase and lactate dehydrogenase, as effective agents decreasing oxalate production” (Eur J Med Chem, 2022).
Activity calls are given as the source filed them. The calls are words filed in the database; no cut-off is given here.

What was measured:
Hepatocyte [1] = experiment: Inhibition of GO/LDHA in hyperoxaluric-primary hepatocyte isolated from Hoga1-knockdown PH3 C57BL/6 mouse assessed as relative oxalate output at 10 uM measured at 24 hrs in the presence of hydroxyproline relative to control; type: cell-based
Method in brief: (§1)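 Hoga1-/- mouse primary hepatocytes challenged with 10 mM hydroxyproline, inhibitor 10 μM; extracellular oxalate measured by colorimetric kit 24 and 48 h after dosing, given as ratio to oxalate without inhibitor; negative values are below detection limit; mean of three/four replicates ± SD.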

Hepatocyte [2] = experiment: Cytotoxicity against hyperoxaluric-primary hepatocyte isolated from Agxt1-knockdown PH1 C57BL/6 mouse assessed as cell death at 10 uM by MTS assay; type: toxicity, cell-based; conditions: hepatocytes, Agxt1-knockdown PH1, 10 µM
Method in brief: (§2)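 Primary hepatocytes from Agxt1-/- (PH1, 5 mM glycolate), Grhpr-/- (PH2, 10 mM glycolate) or Hoga1-/- (PH3, 10 mM hydroxyproline) mice, incubated with inhibitor at 10 μM; viability followed through the oxalate assay by MTS tetrazolium method.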

Hepatocyte [3] = experiment: Inhibition of GO/LDHA in hyperoxaluric-primary hepatocyte isolated from Grhpr-knockdown PH2 C57BL/6 mouse assessed as relative oxalate output at 10 uM measured at 48 hrs in the presence of glycolate relative to control; type: cell-based
Method in brief: (§3)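 Grhpr-/- mouse primary hepatocytes cultured with 10 mM glycolate, inhibitor at 10 μM; extracellular oxalate determined colorimetrically at 24 and 48 h post-treatment, expressed relative to untreated medium (RO); negative RO means below detection limit; three/four replicates, mean ± SD.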

Hepatocyte [4] = experiment: Cytotoxicity against hyperoxaluric-primary hepatocyte isolated from Grhpr-knockdown PH2 C57BL/6 mouse assessed as cell death at 10 uM by MTS assay; type: toxicity, cell-based; conditions: hepatocytes, Grhpr-knockdown PH2 (primary hyperoxaluria type 2); method in brief: as §2
Hepatocyte [5] = experiment: Inhibition of GO/LDHA in hyperoxaluric-primary hepatocyte isolated from Hoga1-knockdown PH3 C57BL/6 mouse assessed as relative oxalate output at 10 uM measured at 48 hrs in the presence of hydroxyproline relative to control; type: cell-based; method in brief: as §1
Hepatocyte [6] = experiment: Cytotoxicity against hyperoxaluric-primary hepatocyte isolated from Hoga1-knockdown PH3 C57BL/6 mouse assessed as cell death at 10 uM by MTS assay; type: toxicity, cell-based; conditions: hepatocytes, Hoga1-knockdown PH3, 10 µM; method in brief: as §2
Hepatocyte [7] = experiment: Inhibition of GO/LDHA in hyperoxaluric-primary hepatocyte isolated from Grhpr-knockdown PH2 C57BL/6 mouse assessed as relative oxalate output at 10 uM measured at 24 hrs in the presence of glycolate relative to control; type: cell-based; method in brief: as §3
[8] = target: T1, 2-Hydroxyacid oxidase 1 (Mus musculus) (UniProt Q9WU19); experiment: Non-competitive mixed inhibition of N-terminal His-tagged mouse recombinant glycolate oxidase expressed in Escherichia coli BL21 (DE3) cells assessed as decrease in Vmax with increase in apparent Km using glycolate as substrate upto 60 microM
T1 sequence (whole entry): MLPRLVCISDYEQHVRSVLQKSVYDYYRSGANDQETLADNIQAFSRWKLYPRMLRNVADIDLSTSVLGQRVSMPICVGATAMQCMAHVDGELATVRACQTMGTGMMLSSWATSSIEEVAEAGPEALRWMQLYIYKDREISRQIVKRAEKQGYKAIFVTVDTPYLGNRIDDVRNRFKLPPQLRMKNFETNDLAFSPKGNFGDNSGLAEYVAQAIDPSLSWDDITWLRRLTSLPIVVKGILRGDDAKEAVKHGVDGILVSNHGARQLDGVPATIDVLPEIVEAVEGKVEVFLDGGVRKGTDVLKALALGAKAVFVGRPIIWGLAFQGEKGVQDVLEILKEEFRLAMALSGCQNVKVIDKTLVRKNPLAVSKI

[9] = target: T2, L-lactate dehydrogenase B chain (Homo sapiens, UniProt P07195); experiment: Inhibition of human recombinant LDHB using pyruvate as substrate preincubated for 10 mins followed by substrate addition and measured every 60 sec for 10 mins in the presence of NADH by fluorescence assay
2-Hydroxyacid oxidase 1 [10] = target: T3, 2-Hydroxyacid oxidase 1 (Mus musculus, UniProt Q9WU19); experiment: (§4) Non-competitive mixed inhibition of N-terminal His-tagged mouse recombinant glycolate oxidase expressed in Escherichia coli BL21 (DE3) cells assessed as inhibition constant using varying concentration of glycolate as substrate measured every 60 sec for 15 mins by Amplex red and horseradish peroxidase based fluorescence assay
T3 sequence (Q9WU19 whole entry): T1 sequence (whole entry)

2-Hydroxyacid oxidase 1 [11] = target: T3, 2-Hydroxyacid oxidase 1; experiment: Inhibition of N-terminal His-tagged mouse recombinant glycolate oxidase expressed in Escherichia coli BL21 (DE3) cells using glycolate as substrate preincubated for 10 mins followed by substrate addition and measured after 10 mins by Amplex red and horseradish peroxidase based fluorescence assay
[12] = Inhibition of GO/LDHA in hyperoxaluric-primary hepatocyte isolated from Grhpr-knockdown PH2 C57BL/6 mouse measured at 48 hrs in the presence of 10 mM glycolate; type: cell-based
Method in brief: (§5)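 Grhpr-/- hepatocytes with 10 mM glycolate; eight inhibitor concentrations per replicate; colorimetric extracellular oxalate at 24 or 48 h; EC50 as mean of three/four replicates ± SD.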

2-Hydroxyacid oxidase 1 [13] = target: T4, 2-Hydroxyacid oxidase 1 (Homo sapiens, UniProt Q9UJM8); experiment: as §4, with “human” for “mouse”
T4 sequence (Q9UJM8 whole entry): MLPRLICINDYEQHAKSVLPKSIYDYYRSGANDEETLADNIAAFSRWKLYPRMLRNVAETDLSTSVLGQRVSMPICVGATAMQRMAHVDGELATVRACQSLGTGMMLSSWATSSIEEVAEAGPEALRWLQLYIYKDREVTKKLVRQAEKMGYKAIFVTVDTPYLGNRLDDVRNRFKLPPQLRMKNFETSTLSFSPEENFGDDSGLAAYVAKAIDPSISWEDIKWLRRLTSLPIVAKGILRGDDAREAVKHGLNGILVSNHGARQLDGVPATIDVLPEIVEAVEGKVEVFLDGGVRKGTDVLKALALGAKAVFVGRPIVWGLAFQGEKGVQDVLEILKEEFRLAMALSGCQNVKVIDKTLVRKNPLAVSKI

HEK293 = experiment: Cytotoxicity against HEK293 cells assessed as reduction in cell viability upto 50 uM measured after 48 hrs by MTT assay; type: toxicity, cell-based; conditions: human, hek293, 48 h
[14] = Inhibition of GO/LDHA in hyperoxaluric-primary hepatocyte isolated from Agxt1 knockdown PH1 C57BL/6 mouse measured at 48 hrs in the presence of 5 mM glycolate; type: cell-based
Method in brief: (§6)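 Agxt1-/- hepatocytes with 5 mM glycolate; eight inhibitor concentrations per replicate; extracellular oxalate measured colorimetrically at 24 or 48 h; EC50 as mean of three/four replicates ± SD.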

[15] = target: T5, L-lactate dehydrogenase A chain (Homo sapiens, UniProt P00338); experiment: Non-competitive inhibition of human recombinant LDHA assessed as inhibition constant using varying concentration of pyruvate as substrate preincubated for 10 mins followed by substrate addition and measured every 60 sec for 10 mins in the presence of NADH by fluorescence assay
[16] = target: T2, L-lactate dehydrogenase B chain; experiment: Non-competitive inhibition of human recombinant LDHB assessed as inhibition constant using varying concentration of pyruvate as substrate preincubated for 10 mins followed by substrate addition and measured every 60 sec for 10 mins in the presence of NADH by fluorescence assay
Hepatocyte [17] = experiment: Inhibition of GO/LDHA in hyperoxaluric-primary hepatocyte isolated from Agxt1 knockdown PH1 C57BL/6 mouse assessed as reduction in extracellular oxalate concentration at 10 uM measured at 48 hrs in the presence of glycolate relative to control; type: cell-based; parameters: scale not given: the % may be the effect or the level left
Method in brief: (§7)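 Agxt1-/- mouse primary hepatocytes cultured with 5 mM glycolate, inhibitor at 10 μM; extracellular oxalate measured by colorimetric kit 24 and 48 h after inhibitor addition; relative oxalate = oxalate with inhibitor over oxalate without inhibitor; negative values mean below detection limit; mean of three/four replicates ± SD.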

[18] = Inhibition of GO/LDHA in hyperoxaluric-primary hepatocyte isolated from Grhpr-knockdown PH2 C57BL/6 mouse measured at 24 hrs in the presence of 10 mM glycolate; type: cell-based; method in brief: as §5
[19] = Inhibition of GO/LDHA in hyperoxaluric-primary hepatocyte isolated from Agxt1 knockdown PH1 C57BL/6 mouse measured at 24 hrs in the presence of 5 mM glycolate; type: cell-based; method in brief: as §6
Hepatocyte [20] = experiment: Inhibition of GO/LDHA in hyperoxaluric-primary hepatocyte isolated from Agxt1 knockdown PH1 C57BL/6 mouse assessed as relative oxalate output at 10 uM measured at 48 hrs in the presence of glycolate relative to control; type: cell-based; method in brief: as §7
[21] = target: T5, L-lactate dehydrogenase A chain; experiment: Inhibition of human recombinant LDHA using pyruvate as substrate preincubated for 10 mins followed by substrate addition and measured every 60 sec for 10 mins in the presence of NADH by fluorescence assay
Hepatocyte [22] = experiment: Inhibition of GO/LDHA in hyperoxaluric-primary hepatocyte isolated from Agxt1 knockdown PH1 C57BL/6 mouse assessed as relative oxalate output at 10 uM measured at 24 hrs in the presence of glycolate relative to control; type: cell-based; method in brief: as §7
2-Hydroxyacid oxidase 1 [23] = target: T4, 2-Hydroxyacid oxidase 1; experiment: Inhibition of N-terminal His-tagged human recombinant glycolate oxidase expressed in Escherichia coli BL21 (DE3) cells using glycolate as substrate preincubated for 10 mins followed by substrate addition and measured after 10 mins by Amplex red and horseradish peroxidase based fluorescence assay
[24] = target: T6, 2-Hydroxyacid oxidase 1 (Homo sapiens) (UniProt Q9UJM8); experiment: (§8) Inhibition of N-terminal His-tagged human recombinant glycolate oxidase expressed in Escherichia coli BL21 (DE3) cells using glycolate as substrate at 20 uM preincubated for 5 mins followed by substrate addition and measured after 1 min in the presence of DCHBS by horseradish peroxidase coupled colorimetric method relative to control; conditions: time 6.0 min
T6 sequence (whole entry): T4 sequence (Q9UJM8 whole entry)

[25] = target: T1, 2-Hydroxyacid oxidase 1 (Mus musculus); experiment: as §8, with “mouse” for “human”; conditions: time 6.0 min
[26] = target: T5, L-lactate dehydrogenase A chain; experiment: Inhibition of human recombinant LDHA using pyruvate as substrate at 10 uM preincubated for 10 mins followed by substrate addition and measured every 60 sec for 10 mins in the presence of NADH by fluorescence assay relative to control; conditions: time 20.0 min
Method in brief: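 Recombinant human LDHA or LDHB (0.015 U/mL) with NADH 150 μM and inhibitor 10 μM in 50 mM phosphate pH 7, 10 min rt baseline read; pyruvate 1 mM added, NADH fluorescence (ex 340/em 460 nm) read every 60 s for 10 min; baseline-corrected slope versus 100% activity control; four replicates.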

T2 sequence (P07195 whole entry): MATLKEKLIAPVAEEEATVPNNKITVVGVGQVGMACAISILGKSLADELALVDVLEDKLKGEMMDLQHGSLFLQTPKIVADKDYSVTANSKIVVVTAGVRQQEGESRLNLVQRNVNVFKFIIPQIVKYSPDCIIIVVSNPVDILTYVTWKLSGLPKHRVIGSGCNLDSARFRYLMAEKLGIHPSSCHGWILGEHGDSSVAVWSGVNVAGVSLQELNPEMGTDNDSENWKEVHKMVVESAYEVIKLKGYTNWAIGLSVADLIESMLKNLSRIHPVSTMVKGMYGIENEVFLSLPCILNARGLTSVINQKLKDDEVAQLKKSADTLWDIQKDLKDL

IC50 [9]	IC50 (2-Hydroxyacid oxidase 1 [11])	IC50 [21]	inhibition [24]	inhibition [25]	SMILES	fold change (FC) (Hepatocyte [1])	Activity (Hepatocyte [2])	fold change (FC) (Hepatocyte [3])	Activity (Hepatocyte [4])	fold change (FC) (Hepatocyte [5])	Activity (Hepatocyte [6])	fold change (FC) (Hepatocyte [7])	Activity (HEK293)	fold change (FC) (Hepatocyte [22])	other results
					CC(C)(C)C(O)/C=C/c1ccc2c(c1)OCO2 (configuration not stated) [STIRIPENTOL]	0.7	Non-Toxic	0.33	Non-Toxic	0.49	Non-Toxic	0.27			
29 µM	14.4 µM				O=Cc1ccc(-c2ccc(O)c(C(=O)O)c2)o1		Non-Toxic		Non-Toxic		Non-Toxic		Non-Toxic		inhibition [8]: Active; Ki (2-Hydroxyacid oxidase 1 [10]): 7.9 µM; EC50 [12]: 1900 nM; Ki (2-Hydroxyacid oxidase 1 [13]): 18.2 µM; EC50 [14]: 8400 nM; Ki [15]: 1400 nM; Ki [16]: 12.9 µM; Activity (Hepatocyte [17]): 60%; EC50 [18]: 1800 nM; EC50 [19]: 3500 nM
					COc1cccc2c1C(=O)c1c(O)c3c(c(O)c1C2=O)C[C@@](O)(C(=O)CO)C[C@@H]3O[C@H]1C[C@H](N)[C@H](O)[C@H](C)O1 [DOXORUBICIN]								Non-Toxic		
5.9 µM	5.4 µM	1500 nM			N.O=C(O)c1cc(-c2ccc(CNc3ccc([N+](=O)[O-])cc3)o2)ccc1O	0.18	Non-Toxic	0.88	Non-Toxic	0.1	Non-Toxic	0.6	Non-Toxic	0.04	fold change (FC) (Hepatocyte [20]): 0.5; EC50 [14]: 1600 nM; Activity (Hepatocyte [17]): 50%; IC50 (2-Hydroxyacid oxidase 1 [23]): 10.3 µM; EC50 [19]: 600 nM
			< 50%	< 50%	COc1ccc(CNCc2ccc(-c3ccc(O)c(C(=O)O)c3)o2)cc1										inhibition [26]: 18%
			< 50%	< 50%	O=C(O)c1cc(-c2ccc(CNCc3cccnc3)o2)ccc1O										
3.3 µM		2500 nM	< 50%	< 50%	N.O=C(O)c1cc(-c2ccc(CNCc3ccccc3)o2)ccc1O		Non-Toxic		Non-Toxic		Non-Toxic			0.18	fold change (FC) (Hepatocyte [20]): 0.63
			< 50%	< 50%	O=C(O)c1cc(-c2ccc(CNCc3ccc(O)cc3)o2)ccc1O										inhibition [26]: 18%
2.3 µM	0.8 µM	1600 nM			C#CCN(Cc1ccc(-c2ccc(O)c(C(=O)O)c2)o1)Cc1ccc(-c2ccc(O)c(C(=O)O)c2)o1.N.N	0.21	Non-Toxic	0.25	Non-Toxic	0.52	Non-Toxic	0.2	Non-Toxic	0.44	IC50 (2-Hydroxyacid oxidase 1 [23]): 2 µM
			< 50%	< 50%	O=C(O)c1cc(-c2ccc(CN3CCCCC3)o2)ccc1O										
4.3 µM	8 µM	2300 nM			CCN(CC)CC.O=C(O)c1cc(-c2ccc(CN(Cc3ccccc3)Cc3ccco3)o2)ccc1O	0.22	Non-Toxic	0.34	Non-Toxic	0.3	Non-Toxic	0.31		-0.09	fold change (FC) (Hepatocyte [20]): 0.42; EC50 [14]: 600 nM; Activity (Hepatocyte [17]): 60%; IC50 (2-Hydroxyacid oxidase 1 [23]): 16.8 µM; EC50 [19]: 500 nM
		8000 nM	< 50%	< 50%	O=C(O)c1cc(-c2ccc(CNCc3ccc([N+](=O)[O-])cc3)o2)ccc1O										
